This note sets out measurements from article PMC9476207 (ACS Omega, 2022).

The subject of experiment [1] is NCI-H226. Briefly: NCI-60 single-dose antiproliferative screen. The experiment is classed as cell-based. The settings on record: Homo sapiens, NCI-H226, 48 h, read-out: growth percent. An outline of the steps:
(§1)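 NCI-60 protocol. Lines were grown in RPMI 1640 with 5% FBS and 2 mM L-glutamine, plated and incubated 24 h at 37 °C; time-zero plates were TCA-fixed. The test compound was dissolved in DMSO, diluted in medium with 50 μg/mL gentamicin and given once at a final 10^-5 M (DMSO control) for 48 h. Cells were fixed with cold TCA (1 h, 4 °C) and stained with 0.4% SRB in 1% acetic acid for 10 min. Dye was dissolved in 10 mM Trizma base and read at 515 nm. Growth percent was calculated from time-zero, test and control ODs.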

Experiment [2] concerns NCI-H460. Briefly: NCI-60 single-dose antiproliferative screen. The experiment is classed as cell-based. As to conditions: Homo sapiens, NCI-H460, 48 h, read-out: growth percent. An outline of the steps:
as §1

Experiment [3] has as its system A549/ATCC. The experiment can be described thus: NCI-60 single-dose antiproliferative screen. The experiment is classed as cell-based. The settings on record: Homo sapiens, A549, 48 h, read-out: growth percent. An outline of the steps:
as §1

The subject of experiment [4] is TK-10. Briefly: NCI-60 single-dose antiproliferative screen. The experiment is classed as cell-based. As to conditions: Homo sapiens, TK-10, 48 h, read-out: growth percent. In a few lines: (§2)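 Cells grown in RPMI 1640 with 5% FBS and 2 mM L-glutamine, plated and held 24 h at 37 °C; time-zero plates TCA-fixed. DMSO stocks were diluted in gentamicin-containing medium to a final 10^-5 M, with a DMSO-only control. Exposure 48 h, 5% CO2. Adherent cells TCA-fixed 1 h at 4 °C, stained with 0.4% SRB, solubilised in 10 mM Trizma base, read at 515 nm. Growth percent derived from ODtzero, ODtest and ODctrl.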

Experiment [5] concerns OVCAR-4. The experiment can be described thus: NCI-60 single-dose antiproliferative screen. The experiment is classed as cell-based. As to conditions: Homo sapiens, OVCAR-4, 48 h, read-out: growth percent. An outline of the steps: as §1
Experiment [6] deals with OVCAR-8. Briefly: NCI-60 single-dose antiproliferative screen. The experiment is classed as cell-based. As to conditions: Homo sapiens, OVCAR-8, 48 h, read-out: growth percent. An outline of the steps: as §1
Experiment [7] deals with SNB-19. The experiment can be described thus: NCI-60 single-dose antiproliferative screen. The experiment is classed as cell-based. As to conditions: Homo sapiens, SNB-19, 48 h, read-out: growth percent. An outline of the steps:
as §2

Experiment [8] relates to OVCAR-3. Briefly: NCI-60 single-dose antiproliferative screen. The experiment is classed as cell-based. The settings on record: Homo sapiens, OVCAR-3, 48 h, read-out: growth percent. In a few lines: as §1
In experiment [9] the test system is HCC-2998. Briefly: NCI-60 single-dose antiproliferative screen. The experiment is classed as cell-based. The settings on record: Homo sapiens, HCC 2998, 48 h, read-out: growth percent. In a few lines: as §1
For experiment [10], the system named is MOLT-4. The experiment can be described thus: NCI-60 single-dose antiproliferative screen. The settings on record: Homo sapiens, MOLT-4, 48 h, read-out: growth percent. The experiment is classed as cell-based. In a few lines:
as §1

Experiment [11] relates to NCI-H460 cells. The experiment can be described thus: Colony-forming ability. The experiment is classed as cell-based, human.
Experiment [12] deals with M14. The experiment can be described thus: NCI-60 single-dose antiproliferative screen. The experiment is classed as cell-based. The settings on record: Homo sapiens, M14, 48 h, read-out: growth percent. In a few lines: as §1
For experiment [13], the system named is EKVX. The experiment can be described thus: NCI-60 single-dose antiproliferative screen. The experiment is classed as cell-based. As to conditions: Homo sapiens, 48 h, read-out: growth percent. An outline of the steps:
as §1

The test system of experiment [14] is COLO205. The experiment can be described thus: NCI-60 single-dose antiproliferative screen. As to conditions: Homo sapiens, COLO 205, 48 h, read-out: growth percent. The experiment is classed as cell-based. An outline of the steps: as §1
For experiment [15], the system named is NCI-H460 cells. The experiment can be described thus: Wound healing assay. The experiment is classed as cell-based, human.
In experiment [16] the test system is HCT-15. The experiment can be described thus: NCI-60 single-dose antiproliferative screen. The experiment is classed as cell-based. As to conditions: Homo sapiens, HCT-15, 48 h, read-out: growth percent. An outline of the steps:
as §1

Experiment [17] deals with MDA-MB-468. The experiment can be described thus: NCI-60 single-dose antiproliferative screen. The experiment is classed as cell-based. As to conditions: Homo sapiens, MDA-MB-468, 48 h, read-out: growth percent. In a few lines:
as §1

Experiment [18] concerns UO-31. Briefly: NCI-60 single-dose antiproliferative screen. The experiment is classed as cell-based. The settings on record: Homo sapiens, UO-31, 48 h, read-out: growth percent. An outline of the steps:
as §2

For experiment [19], the system named is HOP-62. The experiment can be described thus: NCI-60 single-dose antiproliferative screen. The experiment is classed as cell-based. As to conditions: Homo sapiens, HOP-62, 48 h, read-out: growth percent. An outline of the steps:
as §1

For experiment [20], the system named is IGROV1. Briefly: NCI-60 single-dose antiproliferative screen. The experiment is classed as cell-based. As to conditions: Homo sapiens, IGROV-1, 48 h, read-out: growth percent. An outline of the steps: as §1
Experiment [21] deals with ACHN. The experiment can be described thus: NCI-60 single-dose antiproliferative screen. The settings on record: Homo sapiens, 48 h, read-out: growth percent. The experiment is classed as cell-based. In a few lines:
as §1

The subject of experiment [22] is HL-60(TB). The experiment can be described thus: NCI-60 single-dose antiproliferative screen. The experiment is classed as cell-based. As to conditions: Homo sapiens, HL-60, 48 h, read-out: growth percent.
Experiment [23] deals with A498. Briefly: NCI-60 single-dose antiproliferative screen. The experiment is classed as cell-based. The settings on record: Homo sapiens, A498, 48 h, read-out: growth percent. An outline of the steps: as §1

The structures appear in SMILES notation.

As for `COc1cc(CNC(=O)CCCC/C=C/C(C)C)ccc1OCc1cn(-c2ccc(C#N)cc2)nn1` [14j, (E)-N-(4-((1-(4-Cyanophenyl)-1H-1,2,3-triazol-4-yl)methoxy)-3-methoxybenzyl)-8-methylnon-6-enamide], the activity at 10 µM in experiment [1] is 100%; in [2] it was 93%; in experiment [3] it was 84.8%; in experiment [4], 91.8%; in experiment [5], 94.9%; in experiment [6] it was 63.3%. In addition, the activity at 10 µM in experiment [7] stood at 81.9%; in experiment [8] it was 109%; in experiment [9], 94.5%; in experiment [10], 88.4%; in experiment [12], 95.3%; in experiment [13] it was 90.8%. For the same compound, the activity at 10 µM in [14] was 117%; in experiment [16] it was 83.5%; in experiment [17], 74.9%; in experiment [18] it was 112%; in experiment [19], 103%; in experiment [20], 100%. For the same compound, the colony-forming ability result in experiment [11] is given as “inhibited the colony-forming ability”. The “migration capacity (wound healing)” value in [15] was “moderate wound healing”.

On to `COc1cc(CNC(=O)C[C@H](C)CCC=C(C)C)ccc1OCc1cn(-c2ccc(Cl)cc2)nn1` [18b, (R)-N-(4-((1-(4-Chlorophenyl)-1H-1,2,3-triazol-4-yl)methoxy)-3-methoxybenzyl)-3,7-dimethyloct-6-enamide], for which the activity at 10 µM in experiment [1] is 63.8%; in experiment [2], 65%; in [3], 57.1%; in experiment [4], 95.6%; in experiment [5] it was 52.7%; in [6], 49.1%. The activity at 10 µM in experiment [7] came out at 78.6%; in experiment [21] it was 44.8%; in experiment [8], 82.3%; in experiment [9], 75.9%; in experiment [10] it was 71.7%; in [22], 87.8%. Besides, the activity at 10 µM in experiment [12] was 90.8%; in [13] it was 75.3%; in experiment [14], 91.1%; in experiment [16], 65.3%; in [23], 98.9%; in experiment [17], 41.3%. The activity at 10 µM in experiment [18] turned out to be 62.5%; in experiment [19] it was 61.5%; in experiment [20], 80.2%.

As for `COc1cc(CNC(=O)CCCC/C=C/C(C)C)ccc1OCc1cn(-c2cccc([N+](=O)[O-])c2)nn1` [14f, (E)-N-(3-Methoxy-4-((1-(3-nitrophenyl)-1H-1,2,3-triazol-4-yl)methoxy)benzyl)-8-methylnon-6-enamide], the activity at 10 µM in experiment [1] was determined as 90.9%; in [2], 91.8%; in experiment [3], 92%; in experiment [4], 105%; in experiment [5], 94.2%; in [6] it was 76.9%. Further, the activity at 10 µM in [7] came to 68.2%; in experiment [21], 78.9%; in experiment [8] it was 105%; in [9], 101%; in experiment [10], 86.6%; in [12] it was 93.4%. Also, the activity at 10 µM in experiment [13] came out at 95.1%; in [14], 107%; in experiment [16], 77.9%; in experiment [17], 72.3%; in experiment [18], 74.7%; in [19], 97.4%. The activity at 10 µM in experiment [20] is 89.4%.
